Results from ChEMBL document CHEMBL1649277, “Inhibition of herpesvirus replication by 5-substituted 4'-thiopyrimidine nucleosides” (Antimicrob Agents Chemother, 2009).
Calls of active or inactive are those of the source. No cut-off for these calls is given here.

Tests used:
[1] = tested on: Human alphaherpesvirus 2; experiment: Antiviral activity against HSV2 12247 harboring TK C337Y mutant gene infected in HFF after 3 days by plaque reduction assay; type: functional, organism-based; settings: Human alphaherpesvirus 2, 12247, 72 h
Outline: (§1)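 Confluent HFF monolayers (passage <10) were infected in triplicate wells at 20–30 plaques per well, with 1 h adsorption and rocking every 15 min. Six serial dilutions (top 100 μM) were made in MEM with 2% FBS and pooled human immunoglobulin. Cells were incubated 3 days and stained with crystal violet. Plaques were counted, and EC50 was interpolated from plaque reduction.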

[2] = Selectivity index, ratio of CC50 for HFF to EC50 for HSV2 MS infected in HFF
[3] = tested on: Human alphaherpesvirus 2; experiment: Antiviral activity against HSV2 AG-3 harboring TK Q105P mutant gene infected in HFF after 3 days by plaque reduction assay; type: functional, organism-based; settings: Human alphaherpesvirus 2, AG-3, 72 h; outline: as §1
[4] = tested on: Human alphaherpesvirus 2; experiment: Antiviral activity against HSV2 infected in BALB/c mouse assessed as virus-induced mortality rate at 30 mg/kg, po BID administered 24 hrs post infection; type: functional
[5] = tested on: Human alphaherpesvirus 1; experiment: Antiviral activity against HSV1 B-2006 harboring frameshift mutation at Q185 in TK infected in HFF after 3 days by plaque reduction assay; type: functional, organism-based; settings: Human alphaherpesvirus 1, B-2006, 72 h; outline: as §1
[6] = tested on: Human betaherpesvirus 5; experiment: Antiviral activity against human cytomegalovirus AD169 infected in HFF after 8 to 10 days by plaque reduction assay; type: functional, organism-based; settings: Human betaherpesvirus 5, AD169
Outline: (§2)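 Plaque reduction on confluent HFF monolayers in triplicate wells: 1 h adsorption, then six serial compound dilutions (top 100 μM) in MEM with 2% FBS, no immunoglobulin. Incubation was 8 days for HCMV and 10 days for VZV. Plaques were stained with 0.017% neutral red in PBS and counted microscopically. EC50 was interpolated at 50% plaque reduction.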

[7] = tested on: Human alphaherpesvirus 2; experiment: Antiviral activity against HSV2 infected in BALB/c mouse assessed mean time to virus-induced death at 30 mg/kg, po BID administered 48 hrs post infection; type: functional
[8] = tested on: Human alphaherpesvirus 1; experiment: Antiviral activity against HSV1 DM2.1 harboring frameshift mutation in TK infected in HFF after 3 days by plaque reduction assay; type: functional, organism-based; settings: Human alphaherpesvirus 1, DM2.1, 72 h; outline: as §1
[9] = tested on: Human alphaherpesvirus 2; experiment: Antiviral activity against HSV2 infected in BALB/c mouse assessed mean time to virus-induced death at 10 mg/kg, po BID administered 48 hrs post infection; type: functional
[10] = Antiviral activity against Human herpesvirus 6 GS infected in human HSB2 cells assessed as inhibition of viral replication after 7 days; type: functional, cell-based, Human herpesvirus 6 (strain GS); settings: Human betaherpesvirus 6A, HSB2, 168 h
Outline: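 HSB-2 cells, 2 × 10^4 per well in RPMI 1640 with 10% FBS, received compound dilutions in triplicate wells. Cells were infected with HHV-6A strain GS and kept 7 days at 37°C. Total DNA was denatured and immobilized on nylon membrane. Viral DNA was then measured by digoxigenin-labeled probe hybridization and anti-hapten antibody detection with densitometric quantitation.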

[11] = tested on: Human alphaherpesvirus 1; experiment: Antiviral activity against HSV1 E377 infected in HFF after 3 days by plaque reduction assay; type: functional, organism-based; settings: Human alphaherpesvirus 1, E377, 72 h; outline: as §1
[12] = tested on: Human alphaherpesvirus 2; experiment: Antiviral activity against HSV2 infected in BALB/c mouse assessed mean time to virus-induced death at […], po BID administered 24 hrs post infection; type: functional
[13] = Selectivity index, ratio of CC50 for human HSB2 cells to EC50 for Human herpesvirus 6 GS infected in human HSB2 cells; type: toxicity, cell-based; settings: read-out: Ratio CC50/EC50
[14] = Selectivity index, ratio of CC50 for human Akata cells to EC50 for Epstein-Barr virus infected in human Akata cells; type: toxicity, cell-based; settings: read-out: Ratio CC50/EC50
[15] = tested on: Human alphaherpesvirus 2; experiment: Antiviral activity against 4'-thioIDU-resistant HSV2 infected in HFF assessed as inhibition of viral DNA synthesis-associated incorporation in DNA by immunofluorescence assay; type: functional, organism-based
Outline: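 HFF on coverslips were infected with HSV-2 MS or the resistant isolate (MOI 0.2 PFU/cell) for 48 h. Cells were pulsed with BrdUrd or 10 μM test compound for 30 min before fixation. Incorporation was detected with a cross-reacting anti-BrdUrd monoclonal antibody, infected cells with anti-155-kDa nucleocapsid antibody, and nuclei with DAPI.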

[16] = tested on: Human alphaherpesvirus 3; experiment: Antiviral activity against VZV Ellan infected in HFF after 8 to 10 days by plaque reduction assay; type: functional, organism-based; settings: Human alphaherpesvirus 3, Ellan; outline: as §2
[17] = Cytotoxicity against human Akata cells after 3 days by MTS assay; type: cell-based
Outline: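 Akata cells were plated as for the EBV assay but not induced with anti-IgG. Viability was read at the same time as the antiviral endpoint: MTS was added, plates incubated 4 h at 37°C, and formazan absorbance read at 490 nm. Medium-only control wells were included. CC50 was the concentration reducing viable cells by 50%.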

[18] = Selectivity index, ratio of CC50 for HFF to EC50 for human cytomegalovirus AD169 infected in HFF
[19] = tested on: Human alphaherpesvirus 2; experiment: Antiviral activity against HSV2 infected in BALB/c mouse assessed as virus-induced mortality rate at 30 mg/kg, po BID administered 72 hrs post infection; type: functional
[20] = Selectivity index, ratio of CC50 for human BCBL1 cells to EC50 for Human herpesvirus 8 infected in human BCBL1 cells; type: toxicity, cell-based; settings: read-out: Ratio CC50/EC50
[21] = tested on: Human alphaherpesvirus 1; experiment: Antiviral activity against HSV1 PAA5 harboring polymerase R842S mutant gene infected in HFF after 3 days by plaque reduction assay; type: functional, organism-based; settings: Human alphaherpesvirus 1, PAA5, 72 h; outline: as §1
[22] = tested on: Human betaherpesvirus 5; experiment: Antiviral activity against human cytomegalovirus 1117 harboring UL54 K513N mutant gene infected in HFF after 8 to 10 days by plaque reduction assay; type: functional, organism-based; settings: Human betaherpesvirus 5, 1117
Outline: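 Plaque reduction in confluent HFF with six serial dilutions (top 100 μM) and no immunoglobulin added. Virus was adsorbed 1 h on triplicate wells. Cells were incubated 8 days, stained with 0.017% neutral red in PBS, and plaques counted. EC50 is the concentration reducing plaque number by 50%.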

[23] = tested on: Human alphaherpesvirus 2; experiment: Antiviral activity against HSV2 infected in BALB/c mouse assessed as virus-induced mortality rate at 30 mg/kg, po BID administered 48 hrs post infection; type: functional
[24] = tested on: Human alphaherpesvirus 1; experiment: Antiviral activity against HSV1 SC16-S1 harboring TK A265T/C336Y mutant gene infected in HFF after 3 days by plaque reduction assay; type: functional, organism-based; settings: Human alphaherpesvirus 1, SC16-S1, 72 h; outline: as §1
[25] = tested on: Human alphaherpesvirus 2; experiment: Antiviral activity against HSV2 11680 harboring TK R223H mutant gene infected in HFF after 3 days by plaque reduction assay; type: functional, organism-based; settings: Human alphaherpesvirus 2, 11680, 72 h; outline: as §1
[26] = Cytotoxicity against human BCBL1 cells after 3 days by MTS assay; type: cell-based
[27] = tested on: Human alphaherpesvirus 2; experiment: Antiviral activity against 4'-thioIDU-resistant HSV2 infected in HFF after 3 days by plaque reduction assay; type: functional, organism-based; settings: Human alphaherpesvirus 2, 72 h; outline: as §1
[28] = tested on: Human alphaherpesvirus 2; experiment: Antiviral activity against HSV2 infected in BALB/c mouse assessed mean time to virus-induced death at 30 mg/kg, po BID administered 72 hrs post infection; type: functional
[29] = tested on: Human alphaherpesvirus 2; experiment: Antiviral activity against HSV2 infected in BALB/c mouse assessed mean time to virus-induced death at […], po BID administered 48 hrs post infection; type: functional
[30] = tested on: Human alphaherpesvirus 2; experiment: Antiviral activity against HSV2 infected in BALB/c mouse assessed as virus-induced mortality rate at […], po BID administered 72 hrs post infection; type: functional

Compound: O=c1[nH]c(=O)n([C@H]2C[C@H](O)[C@@H](CO)S2)cc1I
- EC50 [1]: > 444 µM
- Ratio CC50/EC50 [2]: > 140
- EC50 [3]: > 444 µM
- Activity [4]: 100%
- EC50 [5]: > 444 µM
- EC50 [6]: 5.85 µM
- Time [7]: 12.8 days
- EC50 [8]: > 444 µM
- Time [9]: 10.4 days
- EC50 [10]: > 100 µM
- EC50 [11]: 1.2 µM
- Time [12]: 8.2 days
- selectivity ratio [13]: 1
- selectivity ratio [14]: < 4.3
- inhibition [15]: inactive
- EC50 [16]: 2 µM
- CC50 at 72 h [17]: 0.68 µM
- Ratio CC50/EC50 [18]: >17
- Activity [19]: 100%
- selectivity ratio [20]: < 3.6
- EC50 [21]: 28 µM
- EC50 [22]: 4.4 µM
- Activity [23]: 100%
- EC50 [24]: > 444 µM
- EC50 [25]: 246 µM
- CC50 at 72 h [26]: 14 µM
- EC50 [27]: 57 µM
- Time [28]: 11.7 days
- Time [29]: 9.4 days
- Activity [30]: 100%
